What was measured:
[1] = Stability of analytes in rat plasma QC samples and postpreparative stability; assay type: in vitro ADME; conditions: for Stability in rat plasma, recovered percentage: QC samples (0.1, 0.5, and 5.0 μg/mL); for Postpreparative stability: prepared samples, 24 h storage at 4°C
Summary of the method: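 Drug-free rat plasma was spiked to give QC samples at 0.1, 0.5 and 5.0 μg/mL. Samples were stored at room temperature or -20°C. For postpreparative stability, extracted samples were held at 4°C. Samples were extracted with acetonitrile plus isoliquiritin IS and quantified by C18 water/acetonitrile gradient HPLC-UV at 330 nm. Results are given as percent recovered.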

[2] = ref Park et al., 21, cited from earlier work
[3] = 12 h storage at room temperature

Stability in rat plasma, recovered percentage ([1]; 4-weeks storage at -20°C) [%] | Stability in rat plasma, recovered percentage [1, 3] [%] | Postpreparative stability [1] [%] | Structure (SMILES) | Plasma level after intravenous administration ([2]; intravenous administration of decursin) | Hepatic first-pass metabolism [2]
99.0 ± 4.4 | 97.8 ± 7.1 | 100.5 ± 6.1 | CC(C)(O[C@@H]1O[C@H](CO)[C@@H](O)[C@H](O)[C@H]1O)[C@H]1Cc2cc3ccc(=O)oc3cc2O1 [Nodakenin, nodakenin] | – | –
100.9 ± 5.9 | 89.9 ± 10.6 | 97.8 ± 5.4 | CC1(C)Oc2cc3oc(=O)ccc3cc2C[C@@H]1O [Decursinol, decursinol] | – | –
– | – | – | CC(C)=CC(=O)O[C@H]1Cc2cc3ccc(=O)oc3cc2OC1(C)C [decursin] | rapidly decreased | extensive hepatic first-pass metabolism
